The values that follow come from ChEMBL document CHEMBL1955834, “Disparate SAR data of griseofulvin analogues for the dermatophytes Trichophyton mentagrophytes, T. rubrum, and MDA-MB-231 cancer cells” (J Med Chem, 2012).

Activity calls are given as the source filed them. The calls are words filed in the database; no cut-off is given here.

Series [1] concerns Trichophyton mentagrophytes. Nature of the series: Antifungal activity against Trichophyton mentagrophytes IBT 2724 after 7 days by micro broth dilution method. In kind it is functional, organism-based. The conditions noted are these: IBT 2724, 168 h. In outline: (§1)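 T. mentagrophytes IBT2724 was tested by broth microdilution using an 8-fold dilution series of 10 concentrations from 50 μM down to 0.4 μM, with 1% DMSO. The inoculum was prepared per CLSI M38-A2, adjusted to OD530 0.90–1.5 and diluted 50-fold in RPMI/MOPS at pH 7.00. Plates ran 7 days at 37 °C with an OD read-out. IC50 came from a variable-slope sigmoidal fit.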

A short description of series [2]: (§2) Cytotoxicity against human SCC114 cells by phenotype-based spindle multipolarity assay. In kind it is functional, cell-based.
For the next series, the system named is HeLa. Put plainly: Cytotoxicity against human HeLa cells. The class given is functional, cell-based.
Series [3] deals with Trichophyton rubrum. Nature of the series: Antifungal activity against Trichophyton rubrum IBT 29284 after 7 days by micro broth dilution method. In kind it is functional, organism-based. The conditions noted are these: IBT 29284, 168 h. The gist of the method: (§3)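 T. rubrum IBT29284 was tested by broth microdilution using a 4-fold dilution series of 10 concentrations from 50 μM down to 0.2 μM, with 1% DMSO. The inoculum followed CLSI M38-A2, set to OD530 0.90–1.5 and diluted 50-fold in RPMI/MOPS at pH 7.00. Incubation was 7 days at 37 °C, read by OD. IC50 came from a variable-slope sigmoidal fit.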
In general terms: Broth dilution looks for growth in wells or tubes with falling amounts of substance.

The test system of series [4] is MDA-MB-231. Nature of the series: Cytotoxicity against human MDA-MB-231 cells assessed as cell viability after 48 hrs by MTT assay. In kind it is functional, cell-based. Particulars: MDA-MB-231, 48 h. In outline: (§4)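 MDA-MB-231 cells were grown in L-15 with 10% FCS at 37 °C and seeded at (2-3) × 10^4 per well. Exposure was 24 and/or 48 h, then MTT for at least 4 h, with absorbance read at 570/630 nm. Each condition had at least 3 replicates, reported as mean ± SD of a representative experiment repeated at least three times.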
Background: Formazan colour is commonly taken as a measure of viable cells.

In a further series the test system is V79. Nature of the series: Cytotoxicity against Chinese hamster V79 cells. The conditions noted are these: Cricetulus griseus. The class given is functional, cell-based.
A short description of series [5]: Drug degradation in phosphate buffered saline at pH 7.4 assessed as compound hydrolysis after 48 hrs. The class given is physicochemical. Particulars: read-out: Drug degradation. The gist of the method:
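Oximes were held in PBS at pH 7.4 for 48 h, and hydrolysis to the parent ketones was monitored.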

Series [6] concerns Trichophyton mentagrophytes. Put plainly: Antifungal activity against Trichophyton mentagrophytes IBT 2724 at 50 uM after 7 days by micro broth dilution method. The class given is functional. The conditions noted are these: for inhibition at 50 µM: IBT 2724, 168 h. In outline:
as §1

The subject of series [7] is Trichophyton rubrum. Nature of the series: Antifungal activity against Trichophyton rubrum IBT 29284 at 50 uM after 7 days by micro broth dilution method. In kind it is functional. In outline: as §3
The test system of the next series is SCC114. The series is described as §2. In kind it is functional, cell-based.
The test system of series [8] is MDA-MB-231. Nature of the series: Cytotoxicity against human MDA-MB-231 cells assessed as cell viability at 50 uM after 48 hrs by MTT assay. In kind it is functional. The conditions noted are these: for inhibition at 50 µM: MDA-MB-231, 48 h. In outline: as §4
Series [9] concerns MDA-MB-231. Nature of the series: Ratio of griseofulvin IC50 to compound IC50 for human MDA-MB-231 cells. In kind it is functional.

For orientation: IC50 means the point on the concentration scale where inhibition reaches its midpoint. Take `COC1=CC(=O)C[C@@H](C)[C@]12Oc1c(Cl)c(OC)cc(OC)c1C2=O` [GRISEOFULVIN]: the IC50 worked out at 0.058 µM in [1]; 20 µM in series [2]; 25 µM in the series on HeLa; 0.38 µM with Trichophyton rubrum [3]; 18 µM in the series on MDA-MB-231 [4]; 8 µM in the series on V79.

The inhibition is the percentage by which the read-out fell short of the control. For the compound `COc1cc(OC)c2c(c1Cl)O[C@]1(C2=O)C(OCc2cccc3ccccc23)=C/C(=N\O)C[C@H]1C`, the degraded at 48 h in series [5] was under 5%. Moreover, the IC50 in the series with MDA-MB-231 [4] was found to be 8.3 µM. Also, the inhibition entry (in [6]; in the series on Trichophyton rubrum [7]) was “inactive” throughout.

With `COc1cc(OC)c2c(c1Cl)O[C@]1(C2=O)C(OCc2ccccc2)=C/C(=N\O)C[C@H]1C`, the degraded at 48 h in series [5] was under 5%. Besides, the half-inhibitory concentration (IC50) came out at 0.3 µM in series [1], 7.9 µM in the series with Trichophyton rubrum [3] and 1.4 µM in the series on MDA-MB-231 [4].

For the compound `COc1cc(OC)c2c(c1Cl)O[C@@]1(C(=O)C=C(OCC3CC3)C[C@H]1C)C2=O`, the inhibition result in the series with SCC114 and in the series on Trichophyton rubrum [7] was “inactive” each time. Moreover, in the series with MDA-MB-231 [4], the IC50 was 52 µM. The inhibition at 50 µM in series [6] is under 50%.

With `COc1cc(OC)c2c(c1Cl)O[C@@]1(C(=O)C=C(OCc3ccccc3)C[C@H]1C)C2=O`, the inhibition entry in the series on SCC114 and with Trichophyton rubrum [7] was “inactive” each time. Further, the inhibition at 50 µM (in series [6]; in the series on MDA-MB-231 [8]) was under 50% each time.

As for `COc1cc(OC)c2c(c1Cl)O[C@]1(C2=O)C(OCc2ccc(COC3=CC(=O)C[C@@H](C)[C@]34Oc3c(Cl)c(OC)cc(OC)c3C4=O)cc2)=CC(=O)C[C@H]1C`, in the series with MDA-MB-231 [4], the IC50 is 8.5 µM. Besides, the inhibition entry (in [6]; in the series on Trichophyton rubrum [7]) was “inactive” each time. Besides, the “Ratio IC50” value with MDA-MB-231 [9] was 2.

Regarding `COc1cc(OC)c2c(c1Cl)O[C@@]1(C(=O)C=C(OC3CCCC3)C[C@H]1C)C2=O`, the inhibition result with SCC114 and in the series with Trichophyton rubrum [7] was “inactive” in each case. Besides, the IC50 with MDA-MB-231 [4] is 27 µM. Also, the inhibition at 50 µM in series [6] is under 50%.

Turning to `CCOC1=CC(=O)[C@@]2(Oc3c(Cl)c(OC)cc(OC)c3C2=O)[C@H](C)C1`, the inhibition entry with SCC114 and with Trichophyton rubrum [7] was “inactive” each time. In addition, the inhibition at 50 µM (in series [6]; in the series with MDA-MB-231 [8]) was under 50% throughout.

Regarding `CCCOC1=CC(=O)C[C@@H](C)[C@]12Oc1c(Cl)c(OC)cc(OC)c1C2=O`, the IC50 was 0.05 µM in series [1], 0.62 µM with Trichophyton rubrum [3], 16 µM in the series on MDA-MB-231 [4] and 0.7 µM with V79.

`CCCOC1=CC(=O)[C@@]2(Oc3c(Cl)c(OC)cc(OC)c3C2=O)[C@H](C)C1`: the inhibition entry in the series on SCC114 and in the series on Trichophyton rubrum [7] was “inactive” each time. Further, in the series on MDA-MB-231 [4], the IC50 was found to be 43 µM. Moreover, the inhibition at 50 µM in series [6] is under 50%.

Take `COC(=O)C1=CC(=O)C=C(OC)[C@]12Oc1c(Cl)c(C)c(Cl)c(O)c1C2=O`: the IC50 with MDA-MB-231 [4] turned out to be 9.9 µM. The inhibition result (in series [6]; in the series on Trichophyton rubrum [7]) was “inactive” each time. Moreover, the “Ratio IC50” value in the series on MDA-MB-231 [9] is listed as 2.

In the case of `COC1=CC(=O)[C@@]2(Oc3c(Cl)c(OC)cc(OC)c3C2=O)[C@H](C)C1`, the inhibition entry (with SCC114; in [6]; with Trichophyton rubrum [7]; in the series with MDA-MB-231 [8]) was “inactive” throughout.

As to `COC1=C/C(=N\O)C[C@@H](C)[C@]12Oc1c(Cl)c(OC)cc(OC)c1C2=O`, the degraded at 48 h in series [5] was under 5%. Moreover, the concentration for half-maximal inhibition (IC50) in series [1] was found to be 0.19 µM; with Trichophyton rubrum [3] it was 1.3 µM; in the series with MDA-MB-231 [4], 12 µM.
